PAD4 FP inh: human PAD4 inhibitors, primary screen, biochemical, fluorescence polarization, 1536-well format | AID 485272, 2010 | recombinant PAD4, RCA probe fluorescence polarization | Protein-arginine deiminase type-4 (Homo sapiens), Q9UM07 | inhibition, % at 6.36 µM | 330,000 tested, 0.41% active;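 active means percent inhibition above a cutoff equal to the mean of all tested compounds plus 3 SD, cut at about 15% in these data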
TDP2 inh: human TDP2 enzyme inhibitors, primary screen, biochemical, epi absorbance, recombinant enzyme. T5PNP hydrolysis, p-nitrophenol absorbance 415 nm. inhibition, % at 12.8 µM. 370,000 tested, 0.34% active;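 active means inhibition above the mean of all tested compounds plus 3 SD, set per campaign, cut at about 25% in these data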
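Assay system: Recombinant human TDP2 | Quantity: 120 nM TDP2 per well | Incubation: 2 h at 37 °C | Signal: Epi absorbance | Evaluation: Percent inhibition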
Apaf-1 inh: inhibitors of human Apaf-1 apoptosome, primary screen, biochemical, DEVD-Rh110 fluorescence, uHTS. Apoptotic protease-activating factor 1 (Homo sapiens), O14727. reconstituted apoptosome caspase-3 activity. inhibition, % at 20 µM. 330,000 tested, 0.71% active. AID 489030, 2010; active means inhibition of at least 40% at 20 µM
Target sequence (O14727 whole entry, looked up): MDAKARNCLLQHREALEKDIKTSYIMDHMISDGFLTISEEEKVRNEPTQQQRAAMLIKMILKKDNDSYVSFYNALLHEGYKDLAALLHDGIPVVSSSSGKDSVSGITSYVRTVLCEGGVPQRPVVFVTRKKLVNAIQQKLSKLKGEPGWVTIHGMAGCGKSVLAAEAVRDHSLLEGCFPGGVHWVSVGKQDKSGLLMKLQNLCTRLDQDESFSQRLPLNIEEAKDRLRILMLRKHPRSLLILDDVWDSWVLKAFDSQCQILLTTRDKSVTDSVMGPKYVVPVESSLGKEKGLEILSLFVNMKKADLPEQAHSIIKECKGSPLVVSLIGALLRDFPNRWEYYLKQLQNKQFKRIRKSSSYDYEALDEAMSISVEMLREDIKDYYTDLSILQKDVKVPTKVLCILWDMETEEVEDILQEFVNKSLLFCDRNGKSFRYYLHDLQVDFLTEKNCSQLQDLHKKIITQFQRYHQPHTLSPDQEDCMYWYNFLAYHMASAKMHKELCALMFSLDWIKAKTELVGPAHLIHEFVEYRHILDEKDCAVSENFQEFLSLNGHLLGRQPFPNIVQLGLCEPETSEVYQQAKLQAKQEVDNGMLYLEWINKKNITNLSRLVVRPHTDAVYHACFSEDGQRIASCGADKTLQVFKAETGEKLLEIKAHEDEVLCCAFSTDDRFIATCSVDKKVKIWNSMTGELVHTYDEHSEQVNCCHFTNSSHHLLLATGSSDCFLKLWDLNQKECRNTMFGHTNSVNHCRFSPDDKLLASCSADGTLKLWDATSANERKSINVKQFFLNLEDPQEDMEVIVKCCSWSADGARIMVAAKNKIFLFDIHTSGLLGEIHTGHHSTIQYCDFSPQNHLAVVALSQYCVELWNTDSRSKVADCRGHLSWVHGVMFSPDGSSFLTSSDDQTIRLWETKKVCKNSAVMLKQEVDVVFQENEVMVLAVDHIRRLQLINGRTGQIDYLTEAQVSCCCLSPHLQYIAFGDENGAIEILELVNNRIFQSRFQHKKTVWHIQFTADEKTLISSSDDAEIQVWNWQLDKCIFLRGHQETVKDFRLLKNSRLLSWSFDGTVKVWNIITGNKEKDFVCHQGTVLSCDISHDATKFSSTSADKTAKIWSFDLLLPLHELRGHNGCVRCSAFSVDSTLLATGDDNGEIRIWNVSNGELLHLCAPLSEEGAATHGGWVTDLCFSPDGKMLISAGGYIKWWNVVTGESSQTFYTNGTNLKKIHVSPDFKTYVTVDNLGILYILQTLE
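Material: cell-free apoptosome with Apaf-1, procaspase-3 and caspase-9; Buffer or medium: Hepes pH 7.5 with detergent and BSA; Reagent: cytochrome c trigger plus (Z-DEVD)2-Rh110 caspase-3 substrate; Times: compound with Apaf-1, dATP, procaspase-3 30 min, then 50 min reaction, room temperature; Technique: Rh110 fluorescence intensity.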
GASC-1 inh: inhibitors of GASC-1 histone demethylase, primary screen, biochemical, fluorescence, DELFIA europium. Lysine-specific demethylase 4C (Homo sapiens), Q9H3R0. GST-JMJD2C(1-420) H3K9me3 demethylation. inhibition, % at 2.35 µM. 330,000 tested, 0.069% active. AID 2099, 2009;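 active means more than half of a compound's replicate wells show inhibition beyond 50%, single wells judged on their own value; inconclusive means some, but no more than half, of replicates pass 50% inhibition; inactive means no replicate passes 50% inhibition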;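 further: signal counts dimethyl H3K9 product captured on neutravidin plate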
GSTO1 counter: inhibitors of recombinant GSTO1, primary screen, counter-screen for RBBP9 inhibitor project, biochemical, fluorescence polarization; 300,000 tested, 1.1% active; activity-based probe fluorescence polarization; inhibition, % at 5.96 µM;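 active means inhibition above the campaign mean inhibition plus 3 SD, cut at about 35% in these data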
SUMO HTRF inh: inhibitors of in vitro SUMOylation cascade, primary screen, biochemical, HTRF, uHTS; SUMO-conjugating enzyme UBC9 (Homo sapiens), P63279; 290,000 tested, 0.36% active; HTRF SUMOylation assay, SAE1/SAE2 + UBC9; inhibition, % at 35 µM; in the data active means inhibition above about 50%, passing the limit was not always enough; inconclusive means no clear call, values can overlap the other calls
A number is an active result; n = inactive; u = inconclusive; x = no result given. This is a sample that favours compounds with a hit; in the whole collection about 1.6% have one here.

SMILES | PAD4 FP inh | TDP2 inh | Apaf-1 inh | GASC-1 inh | GSTO1 counter | SUMO HTRF inh
COC(=O)c1c(NC(=O)COc2ccc(Cl)cc2)sc2c1CC(C)(C)NC2(C)C | n | n | 61 | n | n | n
CCn1c(SCC(=O)NNC(=S)Nc2ccc(C)cc2)nnc1-c1ccc(Cl)cc1 | n | n | n | n | 35 | n
O=C(O)c1cccc(S(=O)(=O)Nc2ccc3[nH]c(=O)[nH]c3c2)c1 | n | n | n | n | n | n
CC(=O)Nc1ccccc1-c1ccc(C)o1 | n | n | n | n | n | n
O=C(O)C(S)C(S)C(=O)O (stereo not drawn) | n | x | x | n | 64 | x
C#CCOCCOCCOCCNc1nc(N2CCN(C(=O)CCCCCCCCCCNC(=O)[C@H](CO)n3cc(CCCSC)nn3)CC2)nc(N2CCN(C(=O)CCCCCCCCCCNC(=O)[C@H](CCCN=C(N)N)n3cc(C[C@@H](C)CC)nn3)CC2)n1 | n | x | 45 | 57 | n | x
COc1ccc(-n2c(SCC(=O)N/N=C(/C)c3cccc(O)c3)nc3ccccc3c2=O)cc1 | x | n | x | x | x | x
Cc1csc(NC(=O)C2CCCN(S(=O)(=O)c3ccc(Br)s3)C2)n1 (stereo not drawn) | n | n | n | n | 46 | n
Cn1c(C(=O)NCCN2CCN(Cc3ccccc3)CC2)cc2c(=O)n(C)c3ccccc3c21 | n | n | n | n | n | n
Cc1c(C(=O)Nc2ccc(F)cc2)cn2c(nc3ccccc32)c1C#N | n | n | n | n | n | 53
Cn1c(Cc2cccs2)nnc1SCC(=O)Nc1ccc2cn[nH]c2c1 | x | n | x | x | x | x
CC(C)C(=O)NNC(=O)CSc1ncnc2c1cnn2-c1ccccc1Cl | n | n | n | n | n | n
COC(=O)c1cc(-c2cccs2)c(=O)n2c1CCC2 | x | n | x | x | x | x
COc1ccc(CNC(=O)c2noc(C(C)C)c2[N+](=O)[O-])cc1 | n | n | n | n | n | n
Cn1c(=O)c(Nc2ccc(O)cc2)c2c3c(cccc31)C(=O)c1ccccc1-2 | n | n | n | 60 | n | n
C#CCOCCOCCOCCNc1nc(N2CCN(C(=O)CCCCCCCCCCNC(=O)[C@H]([C@@H](C)CC)n3cc(CCCCCN)nn3)CC2)nc(N2CCN(C(=O)CCCCCCCCCCNC(=O)[C@H]([C@@H](C)CC)n3cc(CCCCN=C(N)N)nn3)CC2)n1 | n | x | 71 | x | n | x
CCN1CC=C2C(C#N)=C(N)C(C#N)(C#N)C(c3cc(Cl)ccc3Cl)C2C1 (stereo not drawn) | 22 | n | x | n | n | n
Cc1ccc(OC(C)C(=O)N=Nc2c(O)[nH]c3ccc([N+](=O)[O-])cc23)cc1 (stereo not drawn) | n | n | n | n | 36 | n
O=C(COC(=O)c1ccc(Sc2ncn[nH]2)c([N+](=O)[O-])c1)Nc1ccc(Cl)c(Cl)c1 | x | n | x | x | x | x
CC1=NN(c2ccc(Br)cc2)C(=O)/C1=C/c1ccc(-c2ccccc2C(=O)O)o1 | n | n | 78 | n | n | n
O=C(Oc1ccc[nH]c1=O)c1cccc(Cl)c1 | n | n | n | n | n | 100
CC(=O)c1cc(-c2cc(C(=O)O)cc([N+](=O)[O-])c2)c(=O)n2c1CCC2 | x | n | x | x | x | x
C#CCOCCOCCOCCNc1nc(N2CCN(C(=O)CCCCCCCCCCNC(=O)[C@H]([C@@H](C)CC)n3cc(CCCCCN)nn3)CC2)nc(N2CCN(C(=O)CCCCCCCCCCNC(=O)[C@@H]([C@H](C)CC)n3cc(CCCCCN)nn3)CC2)n1 | n | x | 78 | x | n | x
CCN1CCN(C(=O)Cn2ncc3c2-c2ccccc2OC3)CC1 | n | n | n | n | n | n
C=CCN1C(=O)[C@H](CC(=O)NCc2ccc(OC)c(OC)c2)[C@@]2(C(=O)OCC)CCCC=C12 | x | n | x | x | x | x
SMILES | PAD4 FP inh | TDP2 inh | Apaf-1 inh | GASC-1 inh | GSTO1 counter | SUMO HTRF inh
Cc1ccc(C)c(N2CCN(C(=O)c3ccc(Cn4c(=O)[nH]c5ccccc5c4=O)cc3)CC2)c1 | n | n | n | n | n | n
CN(C)S(=O)(=O)c1ccc(NC(=O)CSc2ncnc3ccccc23)cc1 | n | n | n | n | n | n
COc1ccccc1N1CCN(C(=O)c2ccc3nc(-c4ccco4)c(-c4ccco4)nc3c2)CC1 | n | n | n | n | n | 72
C#CCOCCOCCOCCNc1nc(N2CCN(C(=O)CCCCCCCCCCNC(=O)[C@H]([C@@H](C)CC)n3cc(CCCCN=C(N)N)nn3)CC2)nc(N2CCN(C(=O)CCCCCCCCCCNC(=O)[C@H]([C@@H](C)CC)n3cc(CCCCN=C(N)N)nn3)CC2)n1 | n | x | 41 | n | n | x
CC(=O)OCCN(C)c1cc(SC(C)C)c2nonc2c1[N+](=O)[O-] | n | n | n | n | n | n
COC(CN(C(=O)CCl)C(C(=O)NC1CCCCC1)c1ccccc1C)OC (stereo not drawn) | n | n | n | n | 80 | n
COC(=O)[C@]12C[C@H](CC(=O)NCc3ccccc3)C(=O)N(Cc3cccc4ccccc34)C1=C[C@H](C1CCCC1)O[C@@H]2C | x | n | x | x | x | x
CN(C)/C=N/c1nc2nccc(-c3cccnc3)n2n1 | n | n | n | n | n | 65
O=C(OCc1ccccc1)Oc1cncc(C(=O)O)c1 | n | n | n | n | 35 | n
FC(F)(F)c1cc(CCN2CCNC[C@H]2Cc2cccc3ccccc23)cc(C(F)(F)F)c1 | n | n | 72 | n | n | x

Compound activity: PubChem, several laboratories
